In ChEMBL document CHEMBL4033785, “Increased Potency and Selectivity for Group III Metabotropic Glutamate Receptor Agonists Binding at Dual sites” (J Med Chem, 2018):
pEC50, pIC50: −log10 of the molar value. Calls of active or inactive are those of the source. The calls are words filed in the database; no cut-off is given here.

Assays:
[1] = target: T1, Metabotropic glutamate receptor 8 (Homo sapiens, UniProt O00222); test: Agonist activity at mGlu8 (unknown origin) expressed in HEK293 cells coexpressing chimeric Gq/i protein assessed as increase in intracellular calcium accumulation at 300 uM by Fluo-4 AM dye based fluorescence assay; assay type: functional, cell-based
[2] = target: T2, Metabotropic glutamate receptor 4 (Homo sapiens, UniProt Q14833); test: Agonist activity at mGlu4 (unknown origin) expressed in HEK293 cells coexpressing chimeric Gq/i protein assessed as increase in intracellular calcium accumulation at 300 uM by Fluo-4 AM dye based fluorescence assay; assay type: functional, cell-based
[3] = organism: Homo sapiens; test: (§1) Selectivity ratio of EC50 for mGlu8 (unknown origin) expressed in HEK293 cells coexpressing chimeric Gq/i protein assessed as increase in intracellular calcium accumulation to EC50 for mGlu4 (unknown origin) expressed in HEK293 cells coexpressing chimeric Gq/i protein assessed as increase in intracellular calcium accumulation; assay type: cell-based
In short: (§2)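 Ratio of mGlu8 EC50 to mGlu4 EC50, both from the same functional assay. Both receptors were co-expressed in HEK293 cells with chimeric G-protein and EAAT3 and read by 3H-IP accumulation or by Fluo-4 Ca2+ release.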

[4] = organism: Homo sapiens; test: as §1, with “[3H]inositol phosphate” for “increase in intracellular calcium”; assay type: cell-based; in short: as §2
[5] = target: T3, Metabotropic glutamate receptor 7 (Homo sapiens, UniProt Q14831); test: Agonist activity at mGlu7 (unknown origin) expressed in HEK293 cells coexpressing chimeric Gq/i protein assessed as [3H]inositol phosphate accumulation after 30 mins by scintillation and luminescence counting method; assay type: functional, cell-based
In short: (§3)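 Receptor transiently co-expressed in HEK293 cells (electroporation) with chimeric G-protein and glutamate transporter EAAT3. Cells labelled overnight with 3H-myoinositol, stimulated with agonist 30 min, lysed 1 h in cold 0.1 M formic acid. 3H-IP isolated on Dowex ion exchange and counted. IP expressed relative to IP plus membrane radioactivity. Points in triplicate; EC50 from Hill-equation fit.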

[6] = target: T3, Metabotropic glutamate receptor 7; test: Agonist activity at mGlu7 (unknown origin) expressed in HEK293 cells coexpressing chimeric Gq/i protein assessed as increase in intracellular calcium accumulation by Fluo-4 AM dye based fluorescence assay; assay type: functional, cell-based
[7] = target: T4, Metabotropic glutamate receptor 6 (Homo sapiens, UniProt O15303); test: Agonist activity at mGlu6 (unknown origin) expressed in HEK293 cells coexpressing chimeric Gq/i protein assessed as increase in intracellular calcium accumulation by Fluo-4 AM dye based fluorescence assay; assay type: functional, cell-based
[8] = target: T4, Metabotropic glutamate receptor 6; test: Agonist activity at mGlu6 (unknown origin) expressed in HEK293 cells coexpressing chimeric Gq/i protein assessed as [3H]inositol phosphate accumulation after 30 mins by scintillation and luminescence counting method; assay type: functional, cell-based; in short: as §3
[9] = target: T1, Metabotropic glutamate receptor 8; test: Agonist activity at mGlu8 (unknown origin) expressed in HEK293 cells coexpressing chimeric Gq/i protein assessed as increase in intracellular calcium accumulation by Fluo-4 AM dye based fluorescence assay; assay type: functional, cell-based
[10] = target: T2, Metabotropic glutamate receptor 4; test: Agonist activity at mGlu4 (unknown origin) expressed in HEK293 cells coexpressing chimeric Gq/i protein assessed as increase in intracellular calcium accumulation by Fluo-4 AM dye based fluorescence assay; assay type: functional, cell-based
[11] = target: T1, Metabotropic glutamate receptor 8; test: Agonist activity at mGlu8 (unknown origin) expressed in HEK293 cells coexpressing chimeric Gq/i protein assessed as [3H]inositol phosphate accumulation after 30 mins by scintillation and luminescence counting method; assay type: functional, cell-based; in short: as §3
[12] = target: T2, Metabotropic glutamate receptor 4; test: Agonist activity at mGlu4 (unknown origin) expressed in HEK293 cells coexpressing chimeric Gq/i protein assessed as [3H]inositol phosphate accumulation after 30 mins at 100 uM by scintillation and luminescence counting method; assay type: functional, cell-based; in short: as §3
[13] = target: T5, Metabotropic glutamate receptor 4 (Rattus norvegicus, UniProt P31423); test: Agonist activity at mGlu4 in Wistar rat striatum assessed as decrease in corticostriatal glutamatergic excitatory post-synaptic potential by whole cell patch clamp assay
[14] = target: T5, Metabotropic glutamate receptor 4; test: Agonist activity at mGlu4 in Wistar rat striatum assessed as decrease in striatal GABAergic inhibitory post-synaptic potential by whole cell patch clamp assay
[15] = organism: Homo sapiens; test: as §1, with “assessed as [3H]inositol phosphate accumulation to” for “assessed as increase in intracellular calcium accumulation to”; assay type: cell-based
[16] = target: T3, Metabotropic glutamate receptor 7; test: Agonist activity at mGlu7 (unknown origin) expressed in HEK293 cells coexpressing chimeric Gq/i protein assessed as [3H]inositol phosphate accumulation at 300 uM after 30 mins by scintillation and luminescence counting method; assay type: functional, cell-based; in short: as §3
[17] = target: T3, Metabotropic glutamate receptor 7; test: Agonist activity at mGlu7 (unknown origin) expressed in HEK293 cells coexpressing chimeric Gq/i protein assessed as increase in intracellular calcium accumulation at 300 uM by Fluo-4 AM dye based fluorescence assay; assay type: functional, cell-based
[18] = target: Metabotropic glutamate receptor 4 (Mus musculus) (UniProt Q68EF4); test: Agonist activity at mGlu4 in C57/Bl6 mouse GP neurons assessed as inhibition of striatopallidal GABAergic inhibitory postsynaptic current amplitude at 3 uM by whole cell patch clamp assay relative to control
[19] = target: Metabotropic glutamate receptor 4 (Rattus norvegicus) (UniProt P31423); test: Agonist activity at mGlu4 assessed as decrease in PF-induced presynaptic calcium amplitude in rat coronal slices at 100 uM by Fluo-4FF-AM dye based fluorescence assay relative to control; assay type: functional; set-up: scale not given: the % may be the effect or the level left
In short: (§4)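 Coronal cerebellar slices (250 μm) from 18−29-day-old rats. Parallel fibers loaded by focal Fluo-4FF-AM (100 μM); recording at least 45 min later at 28−30 °C. Excitation 485 nm, emission 530 nm, photometer in a 20×50 μm window over the molecular layer. ΔF/F bleach-corrected. Agonist bath-applied from a 40 mM water stock; EC50 and Hill coefficient fitted.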

[20] = target: Metabotropic glutamate receptor 4 (Rattus norvegicus) (UniProt P31423); test: Agonist activity at mGlu4 in rat purkinje cells assessed as mean decrease in parallel fiber-induced excitary postsynaptic currents amplitude for first response at 100 uM treated for 5 mins by whole cell patch clamp assay relative to control; assay type: cell-based; set-up: scale not given: the % may be the effect or the level left
In short: (§5)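 Sagittal cerebellar vermis slices (250 μm) from 18−29-day-old rats. Purkinje cells whole-cell clamped at 28−30 °C. Parallel-fiber EPSCs evoked by paired stimuli 40 ms apart; PPF taken as second/first amplitude, averaged per cell. Agonist bath-applied 5 min from a 40 mM water stock. EC50 and Hill coefficient fitted across independent experiments.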

[21] = target: Glutamate NMDA receptor; Grin1/Grin2a (Rattus norvegicus, UniProt P35439+Q00959); test: Antagonist activity at rat GluN1a/GluN2A receptors expressed in Xenopus laevis oocytes assessed as inhibition of L-glutamate/[…] induced current amplitude at holding potential of -60 mV by […]; assay type: cell-based
[22] = target: Metabotropic glutamate receptor 4 (Mus musculus, UniProt Q68EF4); test: Agonist activity at mGlu4 in C57/Bl6 mouse GP neurons assessed as inhibition of striatopallidal GABAergic inhibitory postsynaptic current amplitude by whole cell patch clamp assay
[23] = target: Metabotropic glutamate receptor 4 (Rattus norvegicus) (UniProt P31423); test: Agonist activity at mGlu4 in rat purkinje cells assessed as mean decrease in parallel fiber-induced excitary postsynaptic currents amplitude for first response treated for 5 mins by whole cell patch clamp assay; assay type: cell-based; in short: as §5
[24] = target: Ionotropic glutamate receptor NMDA1/2B (Rattus norvegicus, UniProt P35439+Q01097); test: Antagonist activity at rat GluN1a/mouse GluN2B receptors expressed in Xenopus laevis oocytes assessed as inhibition of L-glutamate/[…] induced current amplitude at holding potential of -60 mV by […]; assay type: cell-based
[25] = target: Metabotropic glutamate receptor 4 (Rattus norvegicus) (UniProt P31423); test: Agonist activity at mGlu4 in rat purkinje cells assessed as increase in mean paired-pulse facilitation at 100 uM treated for 5 mins by whole cell patch clamp assay relative to control; assay type: cell-based; in short: as §5
[26] = target: T5, Metabotropic glutamate receptor 4; test: (§6) Agonist activity at mGlu4 assessed as decrease in PF-induced presynaptic calcium amplitude in rat coronal slices by Fluo-4FF-AM dye based fluorescence assay; assay type: functional; in short: as §4
[27] = target: Metabotropic glutamate receptor 4 (Rattus norvegicus) (UniProt P31423); test: as §6; assay type: functional; in short: as §4
[28] = target: Metabotropic glutamate receptor 4 (Rattus norvegicus) (UniProt P31423); test: Agonist activity at mGlu4 in rat purkinje cells assessed as mean decrease in parallel fiber-induced excitary postsynaptic currents amplitude for second response at 100 uM treated for 5 mins by whole cell patch clamp assay relative to control; assay type: cell-based; set-up: scale not given: the % may be the effect or the level left; in short: as §5

T1 sequence (O00222 whole entry): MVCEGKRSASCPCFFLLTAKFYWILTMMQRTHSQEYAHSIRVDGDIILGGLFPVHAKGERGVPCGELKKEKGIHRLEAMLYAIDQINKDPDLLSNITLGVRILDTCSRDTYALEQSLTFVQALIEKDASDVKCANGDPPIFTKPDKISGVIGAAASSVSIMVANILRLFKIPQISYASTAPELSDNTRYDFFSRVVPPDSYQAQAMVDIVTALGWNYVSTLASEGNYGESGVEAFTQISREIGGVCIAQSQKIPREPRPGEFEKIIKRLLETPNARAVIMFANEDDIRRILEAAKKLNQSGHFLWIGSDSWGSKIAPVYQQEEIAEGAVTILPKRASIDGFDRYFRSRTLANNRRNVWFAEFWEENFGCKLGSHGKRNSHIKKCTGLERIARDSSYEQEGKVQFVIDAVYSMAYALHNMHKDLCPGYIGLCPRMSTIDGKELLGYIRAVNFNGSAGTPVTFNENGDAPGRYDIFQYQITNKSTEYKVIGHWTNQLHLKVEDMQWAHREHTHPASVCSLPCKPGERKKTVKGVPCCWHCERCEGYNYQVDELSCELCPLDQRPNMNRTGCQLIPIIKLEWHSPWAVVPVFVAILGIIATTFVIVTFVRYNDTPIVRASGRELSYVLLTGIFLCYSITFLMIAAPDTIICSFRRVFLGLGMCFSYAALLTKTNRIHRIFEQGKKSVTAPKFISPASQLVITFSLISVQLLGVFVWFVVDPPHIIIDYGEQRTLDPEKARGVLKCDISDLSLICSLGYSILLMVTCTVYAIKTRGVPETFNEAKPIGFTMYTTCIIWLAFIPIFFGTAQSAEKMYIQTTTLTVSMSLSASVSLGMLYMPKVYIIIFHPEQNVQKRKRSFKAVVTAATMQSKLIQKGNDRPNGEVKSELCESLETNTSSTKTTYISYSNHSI
T5 sequence (P31423 whole entry): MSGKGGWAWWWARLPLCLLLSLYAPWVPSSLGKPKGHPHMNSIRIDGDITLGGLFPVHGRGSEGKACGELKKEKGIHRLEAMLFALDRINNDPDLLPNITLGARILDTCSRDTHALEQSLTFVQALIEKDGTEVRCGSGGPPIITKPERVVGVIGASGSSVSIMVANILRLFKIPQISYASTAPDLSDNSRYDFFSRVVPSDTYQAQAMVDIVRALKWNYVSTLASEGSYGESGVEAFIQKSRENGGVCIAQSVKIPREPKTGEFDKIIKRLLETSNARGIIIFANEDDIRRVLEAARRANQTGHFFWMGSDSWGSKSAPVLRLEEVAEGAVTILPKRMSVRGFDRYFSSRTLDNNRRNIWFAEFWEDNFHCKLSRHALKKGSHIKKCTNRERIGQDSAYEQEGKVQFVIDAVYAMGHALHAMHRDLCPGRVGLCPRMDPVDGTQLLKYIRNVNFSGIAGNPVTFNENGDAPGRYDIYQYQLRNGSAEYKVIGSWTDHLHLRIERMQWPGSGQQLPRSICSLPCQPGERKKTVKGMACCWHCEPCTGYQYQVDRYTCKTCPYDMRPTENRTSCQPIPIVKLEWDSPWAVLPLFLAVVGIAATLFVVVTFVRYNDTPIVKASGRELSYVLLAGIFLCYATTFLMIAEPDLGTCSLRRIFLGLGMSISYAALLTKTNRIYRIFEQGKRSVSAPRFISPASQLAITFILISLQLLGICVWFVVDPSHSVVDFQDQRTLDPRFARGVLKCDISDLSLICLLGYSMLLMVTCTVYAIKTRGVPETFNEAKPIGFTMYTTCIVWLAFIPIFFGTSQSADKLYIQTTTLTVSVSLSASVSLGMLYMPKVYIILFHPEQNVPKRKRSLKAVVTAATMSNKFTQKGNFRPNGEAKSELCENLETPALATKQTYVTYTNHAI
Chain of Metabotropic glutamate receptor 4 (Rattus norvegicus) (P31423 whole entry): as above
T2 sequence (Q14833 whole entry): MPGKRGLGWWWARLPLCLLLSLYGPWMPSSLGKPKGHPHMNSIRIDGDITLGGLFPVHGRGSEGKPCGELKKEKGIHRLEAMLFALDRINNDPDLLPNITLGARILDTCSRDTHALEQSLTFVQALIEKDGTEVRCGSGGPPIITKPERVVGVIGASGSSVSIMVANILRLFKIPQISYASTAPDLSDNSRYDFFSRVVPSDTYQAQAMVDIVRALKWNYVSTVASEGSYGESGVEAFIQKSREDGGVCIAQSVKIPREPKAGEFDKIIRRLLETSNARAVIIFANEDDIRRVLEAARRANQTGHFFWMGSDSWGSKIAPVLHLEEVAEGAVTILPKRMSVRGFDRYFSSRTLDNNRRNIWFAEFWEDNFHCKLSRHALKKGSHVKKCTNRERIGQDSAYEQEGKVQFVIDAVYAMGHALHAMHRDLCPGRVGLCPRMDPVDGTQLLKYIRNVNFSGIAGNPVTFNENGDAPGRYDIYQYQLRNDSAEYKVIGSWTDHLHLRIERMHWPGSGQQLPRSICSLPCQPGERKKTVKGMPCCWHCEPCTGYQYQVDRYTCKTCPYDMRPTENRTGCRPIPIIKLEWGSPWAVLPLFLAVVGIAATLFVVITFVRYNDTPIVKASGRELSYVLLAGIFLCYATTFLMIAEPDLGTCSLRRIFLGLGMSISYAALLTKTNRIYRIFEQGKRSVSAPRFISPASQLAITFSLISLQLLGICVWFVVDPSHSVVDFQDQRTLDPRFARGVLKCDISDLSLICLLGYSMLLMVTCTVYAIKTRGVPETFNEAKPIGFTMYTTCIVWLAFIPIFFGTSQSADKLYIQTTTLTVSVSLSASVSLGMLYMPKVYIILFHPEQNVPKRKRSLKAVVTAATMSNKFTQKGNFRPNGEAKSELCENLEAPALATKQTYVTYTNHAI
T3 sequence (Q14831 whole entry): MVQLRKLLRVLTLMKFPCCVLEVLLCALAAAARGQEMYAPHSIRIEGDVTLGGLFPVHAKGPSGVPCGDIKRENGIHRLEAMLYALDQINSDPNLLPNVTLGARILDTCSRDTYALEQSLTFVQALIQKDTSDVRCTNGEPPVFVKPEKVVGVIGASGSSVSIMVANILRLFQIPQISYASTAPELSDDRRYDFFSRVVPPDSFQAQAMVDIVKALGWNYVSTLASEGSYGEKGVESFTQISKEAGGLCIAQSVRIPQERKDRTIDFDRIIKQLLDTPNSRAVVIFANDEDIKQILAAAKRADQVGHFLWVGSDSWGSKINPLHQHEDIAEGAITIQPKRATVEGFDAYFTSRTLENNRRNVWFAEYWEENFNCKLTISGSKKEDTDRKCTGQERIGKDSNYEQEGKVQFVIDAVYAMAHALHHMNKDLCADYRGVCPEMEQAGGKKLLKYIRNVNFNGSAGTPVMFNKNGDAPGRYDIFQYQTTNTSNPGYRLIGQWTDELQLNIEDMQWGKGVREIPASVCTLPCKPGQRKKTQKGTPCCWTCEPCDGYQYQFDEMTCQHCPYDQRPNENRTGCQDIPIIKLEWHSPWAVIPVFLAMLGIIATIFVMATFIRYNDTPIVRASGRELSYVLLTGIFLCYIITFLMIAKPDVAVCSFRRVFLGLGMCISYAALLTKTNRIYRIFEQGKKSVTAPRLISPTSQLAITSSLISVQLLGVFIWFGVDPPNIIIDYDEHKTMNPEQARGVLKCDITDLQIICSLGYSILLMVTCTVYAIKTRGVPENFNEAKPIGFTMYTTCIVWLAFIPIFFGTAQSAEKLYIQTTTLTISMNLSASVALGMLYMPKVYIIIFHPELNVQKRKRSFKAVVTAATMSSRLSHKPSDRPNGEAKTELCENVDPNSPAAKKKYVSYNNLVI
T4 sequence (O15303 whole entry): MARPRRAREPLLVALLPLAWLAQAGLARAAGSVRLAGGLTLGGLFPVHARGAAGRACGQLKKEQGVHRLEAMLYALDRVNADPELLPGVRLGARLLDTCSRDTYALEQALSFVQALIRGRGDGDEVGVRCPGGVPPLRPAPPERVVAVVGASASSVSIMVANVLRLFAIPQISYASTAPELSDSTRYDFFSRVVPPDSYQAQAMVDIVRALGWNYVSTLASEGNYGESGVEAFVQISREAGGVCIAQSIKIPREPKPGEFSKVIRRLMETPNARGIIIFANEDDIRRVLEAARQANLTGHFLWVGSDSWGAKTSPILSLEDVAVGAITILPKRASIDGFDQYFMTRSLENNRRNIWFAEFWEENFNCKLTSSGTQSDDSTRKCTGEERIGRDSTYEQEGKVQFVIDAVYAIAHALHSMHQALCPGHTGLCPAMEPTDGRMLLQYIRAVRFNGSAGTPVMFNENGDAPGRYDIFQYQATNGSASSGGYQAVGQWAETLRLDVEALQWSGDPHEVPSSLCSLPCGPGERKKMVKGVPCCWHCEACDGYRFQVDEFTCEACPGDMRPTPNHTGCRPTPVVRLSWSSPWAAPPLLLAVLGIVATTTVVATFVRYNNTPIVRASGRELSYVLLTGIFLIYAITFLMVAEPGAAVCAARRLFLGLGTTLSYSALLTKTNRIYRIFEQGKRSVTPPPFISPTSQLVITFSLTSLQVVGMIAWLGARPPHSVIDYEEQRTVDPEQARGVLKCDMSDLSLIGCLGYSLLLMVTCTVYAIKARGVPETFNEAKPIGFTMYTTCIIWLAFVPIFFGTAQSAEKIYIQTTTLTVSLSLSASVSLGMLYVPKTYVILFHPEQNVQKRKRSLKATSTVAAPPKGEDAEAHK
Chain of Metabotropic glutamate receptor 4 (Mus musculus, UniProt Q68EF4) (Q68EF4 whole entry): as the sequence (P31423 whole entry) above, with A24G, P25S, G280A, M339T, L482R, I705V, G713C, T895A counted along it
Chain of Metabotropic glutamate receptor 4 (Mus musculus) (Q68EF4 whole entry): as the sequence (P31423 whole entry) above, with A24G, P25S, G280A, M339T, L482R, I705V, G713C, T895A counted along it

Structure (SMILES) | Ratio EC50 [3] | Ratio EC50 [4] | pEC50 [6] | pEC50 [7] | pEC50 [8] | pEC50 [9] | pEC50 [10] | pEC50 [11] | further results
COc1cc(C(O)P(=O)(O)CCC[C@H](N)C(=O)O)cc([N+](=O)[O-])c1O (some centres undefined) | – | – | – | – | – | – | – | – | Activity [1]: inactive; Activity [2]: inactive
N[C@@H](CCP(=O)(O)O)C(=O)O | 2.2 | 2.5 | 3.60 | 6.00 | 5.62 | – | – | – | pEC50 [5]: 3.47
N[C@@H](CCP(=O)(O)C(O)c1ccc(C(F)(F)F)c([N+](=O)[O-])c1)C(=O)O (some centres undefined) | 3.5 | – | < 4.00 | 4.92 | 5.24 | 5.81 | 6.36 | – | –
N[C@H](C(=O)O)c1ccc(C(=O)O)c(C(=O)O)c1 | 0.014 | 0.012 | 4.00 to 4.52 | 5.21 to 5.49 | – | 7.36 | 5.49 | 7.64 | –
N[C@@H](CCP(=O)(O)C(O)c1ccccc1C(=O)O)C(=O)O (some centres undefined) | – | – | – | – | – | – | – | – | Activity [12]: inactive
N[C@@H](CCP(=O)(O)C(O)c1ccc(Cl)c([N+](=O)[O-])c1)C(=O)O (some centres undefined) | 1 | 1.2 | < 4.00 | 4.74 | – | 5.31 | 5.33 | 5.60 | –
N[C@@H](CCP(=O)(O)C(O)c1csc([N+](=O)[O-])c1)C(=O)O (some centres undefined) | 2 | 3.2 | – | – | 5.44 | 6.42 | 6.72 | 6.29 | pEC50 [13]: 5.03; pEC50 [5]: 3.38; pEC50 [14]: 6.49
N[C@@H](CCP(=O)(O)C(O)c1ccc([N+](=O)[O-])o1)C(=O)O (some centres undefined) | – | 2.2 | – | – | 5.21 | – | – | 6.52 | pEC50 [5]: 2.71
N[C@@H](CCP(=O)(O)C(O)c1cccnc1)C(=O)O (some centres undefined) | – | – | – | – | – | – | 4.52 | 4.44 | Ratio EC50 [15]: 1.2
N[C@@H](CCP(=O)(O)C(O)c1ccc(C(=O)O)cc1)C(=O)O (some centres undefined) | – | 18 | – | – | 4.51 | – | – | 3.85 | pEC50 [5]: 3.77
Cc1ccc(C(O)P(=O)(O)CC[C@H](N)C(=O)O)cc1[N+](=O)[O-] (some centres undefined) | 0.5 | 1.6 | – | 5.40 | < 4.00 | 5.80 | 5.48 | 5.25 | Activity [16]: inactive
N[C@@H](CCP(=O)(O)CCC(=O)O)C(=O)O | 1.1 | 1.2 | 4.05 | 5.17 | 4.51 | 5.19 | 5.23 | 5.11 | –
N[C@@H](CCP(=O)(O)C(O)c1ccc(F)c([N+](=O)[O-])c1)C(=O)O (some centres undefined) | 1.5 | 2.1 | < 4.00 | 5.40 | 4.60 | 6.18 | 6.36 | 5.89 | –
N[C@@H](CCP(=O)(O)C(O)c1cccc(C(=O)O)c1)C(=O)O (some centres undefined) | – | 5.8 | – | – | < 4.00 | – | – | 3.90 | –
N[C@@H](CCCP(=O)(O)C(O)c1ccc(OCC(=O)O)cc1)C(=O)O (some centres undefined) | – | – | – | – | – | – | – | – | Activity [1]: inactive; Activity [2]: inactive
COc1cc(C(N)P(=O)(O)CC[C@H](N)C(=O)O)cc([N+](=O)[O-])c1O (some centres undefined) | 3 | – | – | < 4.00 | – | – | 4.94 | – | Activity [17]: inactive
N[C@@]1(C(=O)O)C[C@H](C(=O)O)[C@H](C(=O)O)C1 | – | 3 | – | – | 4.96 | – | – | 5.29 | pEC50 [5]: 3.55
COc1cc(C(O)P(=O)(O)CC[C@H](N)C(=O)O)cc([N+](=O)[O-])c1O (mixture of isomers) | – | – | – | – | – | 4.71 | 6.05 | – | Imax [18]: 40%; Activity [19]: 12.5%; Activity [20]: 39.2%; pIC50 [21]: 2.96; pEC50 [22]: 6.70; Activity [23]: Dose-dependent effect; pIC50 [24]: 2.64; Activity [25]: 2.29 to 2.91%; pEC50 [26]: 4.70; Activity [27]: Dose-dependent effect; Imax [27]: 40%; Activity [28]: 26.4%
N[C@@H](CCP(=O)(O)C(O)c1cc(O)c(O)c([N+](=O)[O-])c1)C(=O)O (some centres undefined) | 7.6 | 1.1 | < 4.00 | 4.59 | – | 4.48 | 5.37 | 5.27 | –
N[C@@H](CCP(=O)(O)C(O)c1ccc([N+](=O)[O-])cc1)C(=O)O (some centres undefined) | 0.8 | 1.4 | < 4.00 | 5.34 | – | 6.31 | 6.19 | 6.28 | –
Nc1ncc(C(O)P(=O)(O)CC[C@H](N)C(=O)O)s1 (some centres undefined) | 1.9 | – | – | < 4.00 | – | 4.55 | 4.82 | – | Activity [17]: inactive
